# Screens as filed in PubChem BioAssay.
# Hits are enriched below; roughly 3% of the tested compounds scored in any of these assays.
# ANO1 block: inhibitors of mouse TMEM16A calcium-activated chloride channel | Q8BHY3 | HEK293 TMEM16A/YFP iodide influx fluorescence, ionomycin | normalized B-score (activity score, 25-100; higher = stronger inhibition) at 10 µM | 1.2% of 310,000 active | AID 588511;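 active = ratio plate-corrected score three or more library SD toward inhibition, starting fluorescence score within five deviations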;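 also: score derived from kinetic fluorescence span divided by baseline fluorescence per well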
# SR-BI HDL uptake: mouse SR-BI HDL lipid transfer inhibition; Q61009; ldlA[mSR-BI] CHO cells, DiI-HDL uptake fluorescence, 3 h; inhibition, % at 12.5 µM; 0.96% of 320,000 active;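 active = mean replicate inhibition of at least 70% and a set share of replicates each scoring 70 or more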;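 also: 0% = median of neutral control wells and 100% = median of positive control wells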
# Target sequence (Q61009 whole entry, looked up): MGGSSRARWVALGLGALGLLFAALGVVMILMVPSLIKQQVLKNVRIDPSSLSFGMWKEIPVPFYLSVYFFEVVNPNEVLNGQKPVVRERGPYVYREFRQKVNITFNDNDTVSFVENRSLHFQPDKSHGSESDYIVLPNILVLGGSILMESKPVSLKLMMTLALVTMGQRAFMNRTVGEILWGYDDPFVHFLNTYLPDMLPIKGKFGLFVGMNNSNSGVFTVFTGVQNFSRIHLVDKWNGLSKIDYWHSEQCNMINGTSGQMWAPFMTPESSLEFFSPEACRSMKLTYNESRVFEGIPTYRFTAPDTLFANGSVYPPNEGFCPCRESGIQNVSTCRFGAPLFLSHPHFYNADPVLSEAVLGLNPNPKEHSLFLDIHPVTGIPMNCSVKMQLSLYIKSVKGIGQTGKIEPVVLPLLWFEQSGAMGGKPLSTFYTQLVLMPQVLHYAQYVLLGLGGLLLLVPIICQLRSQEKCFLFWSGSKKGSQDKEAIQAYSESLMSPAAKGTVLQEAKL
# SR-BI uptake up: activators of SR-BI mediated HDL lipid uptake; CHO ldlA[mSR-BI] cells, DiI-HDL uptake fluorescence, 3 h; 100 = double the neutral-control signal; activation, % at 12.5 µM; 0.096% of 320,000 active; AID 504775;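 active = mean replicate activation of at least 60% and every replicate at or above 60%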;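 also: 0% = median plate neutral-control signal and 100% = twice that signal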
#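 System: CHO ldlA[mSR-BI] cells / Medium: HEPES-buffered (25 mM, pH 7.4) F12 plus 0.5% BSA / Probe or stimulus: labelled HDL, 10 µg/mL / Doses: single compound concentration, delivered by pin transfer / Schedule: 3 h, 37 °C / Measured by: DiI fluorescence, bottom read / Measure: cell-associated DiI fluorescence as measure of HDL uptake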
# TMEM16A act: activators or potentiators of mouse TMEM16A chloride channel. Q8BHY3. HEK293 TMEM16A/YFP-H148Q/I152L, iodide quench fluorescence; hits give low values. B-score at 10 µM. 0.3% of 340,000 active. AID 623877;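 active = fluorescence-ratio B-score plate-corrected deviation score at least 3 library SD below zero, with starting fluorescence score within 5 deviations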;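 also: channel opened by trigger with iodide after compound preincubation; score built on the fluorescence ratio of max minus min over baseline; more negative score means more quench and so TMEM16A activation or potentiation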
# DNA FID counter: displaces DNA intercalator in HCV helicase counter-screen. DNA fluorescent intercalator displacement, fluorescence. inhibition, % at 7.9 µM. 0.17% of 290,000 active; in the data active = inhibition above about 37%;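 also: 0% = vehicle and 100% = reference compound; higher means more ethidium bromide displaced from hairpin DNA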
# Kir21 inh: Kir2.1 (mouse) channel inhibition | B-score at 10 µM | AID 1672 | P35561 | 0.85% of 310,000 active | HEK293-Kir2.1, FluxOR thallium flux fluorescence; hits give low values;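 active = fluorescence ratio B-score at or below minus 3 SD of library scores, with starting-brightness B-score within 2 SD, cut at about -4.2 in these data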;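 also: channel flux triggered by added potassium and thallium sulfate stimulus; B-score of peak minus minimum fluorescence over baseline after thallium stimulus; more negative B-score means stronger Kir2.1 block with less thallium influx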
# TMEM16A reconf: reconfirmed blocker of mouse TMEM16A calcium-activated chloride channel | shares compounds with ANO1 block | 39% of 2,300 active | HEK293 TMEM16A/YFP-H148Q, iodide quench fluorescence; ionomycin added to raise cell calcium | inhibition, % at 10 µM;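 active = mean duplicate percent inhibition, scaled so buffer wells are 0 and the reference blocker 100, over three buffer SD above buffer mean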
# TMEM16A Ca cntr: calcium mobilization counter-screen hit for TMEM16A inhibitor series | calcium response (% of ionomycin), % at 10 µM | 2% of 2,300 active | TMEM16A/YFP HEK293, Fluo4 calcium mobilization | AID 652231 | shares compounds with ANO1 block;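 active = duplicate-averaged calcium signal over 20% of the ionomycin maximum, relative to buffer baseline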;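 also: each well's signal is peak minus trough fluorescence divided by its pre-addition baseline; 0% = buffer wells and 100% = ionomycin wells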
# Parental YFP cnt: acts in parental YFP-HEK293 cells lacking TMEM16A, counter-screen; YFP ratio F(max-min)/F0 at 10 µM; shares compounds with ANO1 block; 2,300 tested, under 10 active; iodide YFP quench, ionomycin;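 active = yellow fluorescent protein signal ratio exceeding the buffer control mean by over 5 SD of those controls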;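 also: ratio is mean of duplicate wells from kinetic YFP trace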
# ClC-1 inh: selectivity of TMEM16A inhibitors: inhibition of rat ClC-1 chloride channel; 2,300 tested, under 10 active; shares compounds with ANO1 block; CHO ClC-1-YFP, iodide influx fluorescence quench; iodide control reads 0, buffer control 100; ratio percent, % at 10 µM;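 active = duplicate-mean ratio percent above the mean of iodide-only control wells, which defines zero, plus 5 of their SD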;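 also: higher percent means stronger block of ClC-1 iodide influx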
# The depositor's hits bear a star; i = inactive; x = no result shown.
SMILES,ANO1 block,SR-BI HDL uptake,SR-BI uptake up,TMEM16A act,DNA FID counter,Kir21 inh,TMEM16A reconf,TMEM16A Ca cntr,Parental YFP cnt,ClC-1 inh
Cc1cc(N)ccc1NC(=O)c1ccccc1,100*,-16.3,16.3,i,8.1,0.85,i,i,-1.12,-5.5
COc1ccccc1NC(=O)NNC(=O)c1ccc2ccccc2c1O,i,12.8,-12.8,i,-13.9,0.03,x,x,x,x
CCc1ccc(NC(=S)N(Cc2ccccc2)Cc2ccccn2)cc1,25*,9.8,-9.8,i,-6.7,2.46,i,i,-1.22,-8.0
O=C(Nc1ccncc1)c1ccc(Cl)c(S(=O)(=O)N2CCCC2)c1,i,0.9,-0.9,i,x,0.23,x,x,x,x
O=C(c1n[nH]c2ccccc12)N1CCN(S(=O)(=O)c2ccccc2)CC1,x,-4.2,4.2,i,x,x,x,x,x,x
COCCN(C(=O)CNC(=O)c1ccco1)C(C(=O)NC1CCCC1)c1ccc(F)cc1 (stereo unspecified),i,x,x,i,-12.9,-1.28,x,x,x,x
CC(C)(C)c1ccc(OCCOCCn2cnc3ccccc3c2=O)cc1,25*,-13.4,13.4,i,-29.6,-0.42,20.0%*,i,-1.17,-9.5
COc1ccc(NC(=O)c2cc(-c3ccccc3O)n[nH]2)cc1Cl,i,22.0,-22.0,i,-19.1,-1.74,x,x,x,x
Cc1ccc(N2CCN(CC(O)COC3CCCCC3)CC2)cc1 (stereo unspecified),25*,-8.8,8.8,i,-4.7,0.34,i,i,-1.36,-5.0
O=C(OCC(=O)N1CCc2ccccc21)c1c2c(nc3ccccc13)CCCCC2,100*,59.0,-59.0,i,-5.5,-0.09,i,i,-1.2,-13.0
COc1ccc(NC(=O)CSc2nnc(CC(=O)Nc3ccc(F)cc3)n2C)cc1,i,x,x,i,-13.3,1.86,x,x,x,x
Cc1ccc(S(=O)(=O)/N=C2/NC(=O)/C(=C/c3cccnc3)S2)cc1,i,-12.5,12.5,i,-29.3,0.87,x,x,x,x
Cc1cc(C)nc(/N=C(\N)Nc2ccc(SC(F)F)cc2)n1,100*,x,x,i,-1.6,-0.52,i,32.0%*,-0.978,-6.0
Cc1ccc(NS(=O)(=O)c2ccccc2F)cc1S(=O)(=O)N1CCCCCC1,x,-10.9,10.9,i,x,x,x,x,x,x
CCN(C1CCCCC1)S(=O)(=O)c1ccc(OC)c(C)c1,100*,13.8,-13.8,i,-22.7,-5.39*,i,i,-1.18,-4.5
Cc1ccc(C(=O)Nc2nc(-c3ccccn3)cs2)o1,i,12.2,-12.2,i,-11.3,-2.1,x,x,x,x
Cc1nc2ccc(N=NC3=C(O)CCCC3=O)cc2s1,i,9.4,-9.4,i,-6.4,0.47,i,i,-1.13,-8.0
CCn1cnc2scc(-c3ccccc3)c2c1=O,100*,-10.9,10.9,i,-3.0,0.05,i,i,-1.13,-11.5
CCCCn1c(N)c(N(CCOC)C(=O)COC(=O)COc2cc(C)c(Cl)cc2C(C)C)c(=O)[nH]c1=O,i,23.5,-23.5,i,x,-0.02,x,x,x,x
COc1cccc(C(O)C2OC(=O)c3ccccc32)c1OC (stereo unspecified),i,x,x,i,x,0.79,x,x,x,x
Cc1ccc(S(=O)(=O)N2CCOCC2)cc1C(=O)Nc1ccc(S(=O)(=O)Nc2nccs2)cc1,i,x,x,i,-19.7,-0.69,x,x,x,x
CCCCn1c(=N)n(CC(O)COc2ccccc2)c2ccccc21 (stereo unspecified),i,19.3,-19.3,i,12.9,-3.7,x,x,x,x
O=C(Cc1ccccc1Cl)Nc1cc(S(=O)(=O)N2CCOCC2)ccc1N1CCOCC1,x,-10.5,10.5,i,x,x,x,x,x,x
COc1cc(/C=C/C(=O)OCC(=O)NC(=O)NC(C)C)cc(S(=O)(=O)N2CCc3ccccc32)c1OC,i,8.3,-8.3,i,-14.6,-1.14,x,x,x,x
O=C(OCc1nc2ccccc2s1)C1CCN(C2=NS(=O)(=O)c3ccccc32)CC1,25*,-16.3,16.3,i,-22.9,0.01,16.5%*,i,-0.888,-4.0
SMILES,ANO1 block,SR-BI HDL uptake,SR-BI uptake up,TMEM16A act,DNA FID counter,Kir21 inh,TMEM16A reconf,TMEM16A Ca cntr,Parental YFP cnt,ClC-1 inh
CCN(CC)S(=O)(=O)c1cccc(NC(=O)COC(=O)c2cccs2)c1,25*,x,x,i,-13.9,0.92,i,i,-0.953,-6.5
CCCCNC(=S)Nc1ccc(C(F)(F)F)cc1,100*,5.7,-5.7,i,6.1,-0.36,40.0%*,i,-0.9,-22.5
O=C1/C(=C/c2ccc(O)c(O)c2)Oc2cc(O)ccc21,i,-0.1,0.1,i,x,x,19.5%*,33.5%*,-1.46,-61.5
CCOC(=O)c1ccc(NC(=O)CSc2ccc(-c3cccnc3)nn2)cc1,25*,x,x,i,-16.0,0.08,i,i,-1.13,-5.0
O=Cc1ccc([B-](F)(F)F)s1,x,-15.4,15.4,x,x,x,x,x,x,x
CC1=C(C(=O)OCC(Br)(Br)Br)C(c2cccc([N+](=O)[O-])c2)NC(=O)N1CCCC(=O)O (stereo unspecified),25*,-28.2,28.2,i,x,0.02,i,i,-0.991,-0.5
Cc1ccc(S(=O)(=O)N(C)C)cc1NC(=O)C(C)N(C)CCOc1ccc(Cl)cc1 (stereo unspecified),25*,23.5,-23.5,i,-35.0,-0.01,i,i,-1.03,-11.5
CC(Oc1ccc(Br)cc1)c1nc2c3ccccc3nc(=S)n2[nH]1 (stereo unspecified),25*,1.4,-1.4,i,2.1,0.37,33.0%*,i,-0.709,-9.0
Cc1noc(C)c1COC(=O)c1cc(C)n(-c2ccccc2)c1C,25*,-19.3,19.3,i,-10.6,0.9,22.0%*,i,-0.992,-11.5
CSc1ncnc2c1ccn2CC(=O)Nc1ccc(C)c(C)c1,x,-15.5,15.5,i,x,x,x,x,x,x
O=C(NC1CCCCC1)C1CCCN1S(=O)(=O)c1cccc2nsnc12 (stereo unspecified),100*,-1.7,1.7,i,-2.2,-1.8,i,i,-1.1,-6.5
Nc1nc(CN2CCN(c3ccccc3)CC2)nc(Nc2ccc(Cl)cc2)n1,25*,13.3,-13.3,i,-4.8,1.15,i,i,-1.13,-2.0
